Measured values as given in ChEMBL document CHEMBL1144899, “Influence of phenyl ring disubstitution on bisbenzimidazole and terbenzimidazole cytotoxicity: synthesis and biological evaluation as radioprotectors” (2003).
Where “and” joins values, the source holds several entries; their conditions need not be identical. Equal values may be shown once.

Assays:
[1] = Percent cell kill against BMG-1 (Human brain malignant glioma cell line with a DNA index of 0.96; wild type TP 53) at 1 hour incubation at 100 (uM)
Homo sapiens = species on record: Homo sapiens; assay: In Vitro Cytotoxicity against BMG-1 (Human glioma cell line with a DNA index of 0.96; wild type TP 53) using MTT assay at 100 uM at 72 hours; No effect on the proliferation kinetics of BMG-1 cells.; assay type: functional, cell-based
[2] = In Vitro Cytotoxicity against BMG-1 (Human brain malignant glioma cell line with a DNA index of 0.96; wild type TP 53) using Macrocolony assay at 10 uM […]; assay type: functional
In short: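 BMG-1 glioma cells in DMEM with 5% fetal calf serum at 37 °C, exponential phase, 24 h after plating. Drug (0.1, 1, 10 or 100 μM) given for 1 h, then washed off. 200–1200 cells plated and grown 8–10 days at 37 °C in 5% CO2. Colonies fixed in methanol and stained with crystal violet; colonies over 50 cells counted and expressed as percent of control.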

Nucleic Acid [3] = assay: DNA binding property using 100(uM) of calf thymus DNA (CTDNA) and at 100(uM) was determined; assay type: nucleic-acid assay; conditions: Bos taurus
Nucleic Acid [4] = assay: DNA binding property using 100(uM) of calf thymus DNA (CTDNA) and at 10(uM) was determined; assay type: nucleic-acid assay; conditions: Bos taurus
In short: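 Calf thymus DNA (100 μM) with ligand at drug/DNA ratio r = 0.1 (10 μM drug) in 2 mM sodium cacodylate buffer, equilibrated 25 min. Thermal melting by absorbance at 260 nm, heated 25 to 100 °C at 0.5 °C/min; Tm taken as the midpoint of normalized curves, ΔTm relative to DNA alone. UV absorption (200–500 nm) and fluorescence emission spectra also recorded.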

[5] = In Vitro Cytotoxicity against BMG-1 (Human glioma cell line with a DNA index of 0.96; wild type TP 53) using Macrocolony assay (clonogenicity) at 100 uM at 72 hours; assay type: functional; conditions: read-out: Survival
[6] = In Vitro Cytotoxicity against BMG-1 (Human glioma cell line with a DNA index of 0.96; wild type TP 53) using Irradiation procedures followed by Macrocolony assay at 5Gy and 10 (uM) at 24 hr; assay type: functional; conditions: in the assay text read “growth kinetics” for “Macrocolony assay”
[7] = (§1) In Vitro Cytotoxicity against BMG-1 (Human glioma cell line with a DNA index of 0.96; wild type TP 53) using Irradiation procedures followed by Macrocolony assay at 10 Gy and 10 (uM); assay type: functional
In short: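 Exponentially growing BMG-1 cells, 24 h after plating, given 10 μM ligand 1 h before irradiation. Co-60 gamma irradiation (2, 5 or 10 Gy) at room temperature in growth medium at 0.5–1.2 Gy/min. Cells then plated and colonies of more than 50 cells counted after 8–10 days. Survival expressed as percent of cells irradiated at the same dose without ligand.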

[8] = In Vitro Cytotoxicity against BMG-1 (Human brain malignant glioma cell line with a DNA index of 0.96; wild type TP 53) using MTT assay at 100 uM at 24 hours
[9] = In Vitro Cytotoxicity against BMG-1 (Human brain malignant glioma cell line with a DNA index of 0.96; wild type TP 53) using MTT assay at 10 uM at 72 hours; assay type: functional
In short: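 Then MTT at 0.5 mg/mL final for 2 h at 37 °C; formazan dissolved in DMSO; absorbance read at 570 nm against 630 nm reference; results as percent survival.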

[10] = as §1; assay type: functional; remark: listed apart in the source
In short: (§2)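 Exponential BMG-1 (24 h after plating) given 10 μM drug 1 h before irradiation. Co-60 gamma rays at room temperature in growth medium, 0.5–1.2 Gy/min, at 2, 5 or 10 Gy. Cells plated for macrocolony assay, 8–10 days at 37 °C in 5% CO2; crystal violet-stained colonies >50 cells counted; survival as percent of irradiated control at each dose.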

[11] = In Vitro Cytotoxicity against BMG-1 (Human brain malignant glioma cell line with a DNA index of 0.96; wild type TP 53) using Macrocolony assay (clonogenicity) at 100 uM at 72 hours; assay type: functional; conditions: read-out: Survival
[12] = In Vitro Cytotoxicity against BMG-1 (Human glioma cell line with a DNA index of 0.96; wild type TP 53) using Irradiation procedures followed by Macrocolony assay at 2 Gy and 10 (uM); assay type: functional
In short: as §2

[13] = Percent cell kill against BMG-1 (Human brain malignant glioma cell line with a DNA index of 0.96; wild type TP 53) at 1 hour incubation at 10 (uM)
[14] = In Vitro Cytotoxicity against BMG-1 (Human glioma cell line with a DNA index of 0.96; wild type TP 53) using Irradiation procedures followed by Macrocolony assay at 5Gy and 10 (uM); assay type: functional
In short: as §2

SMILES	Cell kill % [1]	NA (Homo sapiens)	Protection [2]	Lambda-em (Nucleic Acid [3])	Lambda-ex (Nucleic Acid [3])	Tm (Nucleic Acid [3])	ΔTm (Nucleic Acid [3])	Lambda-em (Nucleic Acid [4])	Lambda-ex (Nucleic Acid [4])	viability at 100 µM [5]	Protection [6]	Protection [7]	Lysis [8]	Killed [9]	Survival [10]	viability at 100 µM [11]	Survival [12]	Cell kill % [13]	Survival [14]
COc1ccc(-c2nc3cc(-c4nc5cc(N6CCN(C)CC6)ccc5[nH]4)ccc3[nH]2)cc1OC	27%	No effect on the proliferation kinetics of BMG-1 cells	82%	484 nm	354 nm	76.4 °C	6.4 °C	500 nm	340 nm	73%	84%	100%							
CCOc1ccc(-c2nc3cc(-c4nc5cc(N6CCN(C)CC6)ccc5[nH]4)ccc3[nH]2)cc1	90%			484 nm	354 nm	76 °C	6 °C	500 nm	340 nm				77%	35%	15%	10%	10%	55%	15%
COc1cc(-c2nc3cc(-c4nc5cc(-c6nc7cc(N8CCN(C)CC8)ccc7[nH]6)ccc5[nH]4)ccc3[nH]2)ccc1O		No effect on the proliferation kinetics of BMG-1 cells	37%	418 nm and 441 nm	356 nm and 391 nm	78 °C	8 °C	500 nm	350 nm		100%				100%	92%	24%		37%
